Values after ≈ are worked out from the molar mass of the structure shown.
Key:
[1] = molecular target: Rhodesain (Trypanosoma brucei rhodesiense, UniProt Q95PM0); experiment: Inhibition of Trypanosoma brucei rhodesiense rhodesain using Cbz-Phe-Arg-AMC as substrate by fluorimetric method
In short: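 Fluorescence-based assay run at 25 °C in 50 mM sodium acetate pH 5.5 with 5 mM EDTA, 200 mM NaCl and 0.005% Brij35. IC50 values were converted to Ki with the Cheng-Prusoff equation. Values are the average of two measurements, each done in duplicate.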

[2] = Selectivity index, ratio of Ki for human CatL to Ki for Trypanosoma brucei rhodesiense rhodesain
In short: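 Ki(hCatL)/Ki(RD). Fluorimetric assays at 25 °C: RD in 50 mM sodium acetate pH 5.5; hCatL in 50 mM Tris pH 6.5; both buffers with 5 mM EDTA, 200 mM NaCl, 0.005% Brij35. Ki derived from IC50 by Cheng-Prusoff. Each value is the mean of two measurements, each done in duplicate.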

[3] = molecular target: Procathepsin L (Homo sapiens, UniProt P07711); experiment: Inhibition of human CatL using Cbz-Phe-Arg-AMC as substrate measured over 30 mins by fluorimetric method
In short: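 Human cathepsin L in a fluorimetric assay in 50 mM Tris pH 6.5, 5 mM EDTA, 200 mM NaCl, 0.005% Brij35 at 25 °C. Ki was calculated from IC50 by Cheng-Prusoff. Value is the average of two measurements, each in duplicate.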

[4] = test system: Trypanosoma brucei rhodesiense; experiment: Antitrypanosomal activity against bloodstream form of Trypanosoma brucei rhodesiense STIB 900 assessed as parasite growth inhibition after 72 hrs by Alamar blue assay; assay type: functional; details: STIB 900, 72 h
In short: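 Standard 72 h growth-inhibition assay with STIB 900 bloodstream trypomastigotes and Alamar Blue read-out. Value is the mean of at least 2 measurements.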

[5] = test system: L6; experiment: Cytotoxicity against rat L6 cells after 72 hrs by Alamar blue assay; assay type: cell-based; details: L6, 72 h
In short: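 Rat skeletal myoblast L6 cells in an Alamar Blue growth-inhibition assay. Value is the mean of at least 2 measurements.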

[6] = test system: Trypanosoma brucei rhodesiense; experiment: Antitrypanosomal activity against bloodstream form of Trypanosoma brucei rhodesiense STIB 900 infected in NMRI mouse assessed as reduction of parasitemia at 50 mg/kg, po administered for 3 consecutive days starting 1 day post infection measured at 24 hrs post last dose relative to control; assay type: functional; design: scale not given: the % may be the effect or the level left
In short: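 Female mice infected with STIB900 were dosed orally at 50 mg/kg/day on three consecutive days, starting 1 day post-infection. Compound was in 100% DMSO diluted 10-fold in distilled water, given at 0.1 mL/10 g. Tail-blood parasitaemia was measured 24 h after the last dose versus 4 untreated infected controls. Values are means of 2 mice.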

[7] = Octanol-water intrinsic distribution co-efficient, log D of the compound at 100 uM at pH 7.4 after 16 to 22 hrs by CAMDIS assay; assay type: physicochemical
In short: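 Octanol/aqueous buffer (pH 7.4) intrinsic distribution coefficient measured in the CAMDIS carrier-mediated distribution system.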

[8] = Solubility of the compound at pH 6.5 by LYSA; assay type: physicochemical; details: buffer
In short: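 Lyophilization solubility assay at pH 6.5.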

[9] = Selectivity index, ratio of IC50 for rat L6 cells to IC50 for bloodstream form of Trypanosoma brucei rhodesiense STIB 900; assay type: toxicity; details: read-out: Ratio IC50
In short: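 Ratio of L-6 rat skeletal myoblast IC50 to T. b. rhodesiense STIB 900 bloodstream trypomastigote IC50, both from Alamar Blue growth-inhibition assays. Each IC50 is the mean of at least 2 measurements.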

Sequence of Procathepsin L (P07711 whole entry): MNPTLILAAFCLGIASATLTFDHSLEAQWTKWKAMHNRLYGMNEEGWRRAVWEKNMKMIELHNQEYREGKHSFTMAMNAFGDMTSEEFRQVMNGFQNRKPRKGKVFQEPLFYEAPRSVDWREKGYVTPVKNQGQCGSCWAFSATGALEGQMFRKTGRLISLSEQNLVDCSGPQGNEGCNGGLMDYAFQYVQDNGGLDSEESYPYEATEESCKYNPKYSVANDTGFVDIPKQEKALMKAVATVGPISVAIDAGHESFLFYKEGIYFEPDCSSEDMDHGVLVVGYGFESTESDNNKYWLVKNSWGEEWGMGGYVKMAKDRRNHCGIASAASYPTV
Sequence of Rhodesain (Q95PM0 whole entry): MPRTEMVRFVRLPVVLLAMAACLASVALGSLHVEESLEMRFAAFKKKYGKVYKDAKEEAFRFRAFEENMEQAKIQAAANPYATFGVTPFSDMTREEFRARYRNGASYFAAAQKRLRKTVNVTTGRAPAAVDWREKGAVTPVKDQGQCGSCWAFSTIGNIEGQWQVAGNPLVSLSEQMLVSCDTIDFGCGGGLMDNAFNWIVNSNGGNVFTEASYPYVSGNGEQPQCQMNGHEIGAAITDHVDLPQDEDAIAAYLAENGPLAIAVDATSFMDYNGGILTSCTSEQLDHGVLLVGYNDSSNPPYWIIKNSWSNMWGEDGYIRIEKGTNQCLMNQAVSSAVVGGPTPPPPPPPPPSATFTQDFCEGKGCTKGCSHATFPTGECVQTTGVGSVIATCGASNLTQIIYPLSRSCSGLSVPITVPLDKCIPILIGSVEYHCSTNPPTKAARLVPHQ

Q: With `N#CC1(NC(=O)[C@H](Cc2ccccc2C(F)(F)F)NC(=O)c2cnn(-c3ccc(F)cc3)n2)CC1` as the compound, how does the Ki [1] read?
A: 0.0074 to 0.597 µM

Q: What about the Ratio Ki [2] of the same compound?
A: 18 to 507

Q: Which results are given for `N#CC1(NC(=O)[C@H](Cc2ccc(Cl)c(Cl)c2)NC(=O)c2cnn(C3COC3)n2)CC1`?
A: Ki [1]: 0.033 µM; Ki [3]: 0.078 µM; Ratio Ki [2]: 2.4; IC50 [4]: 0.008 µM; IC50 [5]: > 100 µM; Activity [6]: 45.3%

Q: Which results are given for `N#CC1(NC(=O)[C@H](Cc2ccccc2Cl)NC(=O)c2cnn(-c3ccc(F)cc3)n2)CC1`?
A: Ki [1]: 0.0074 to 0.597 µM; Ratio Ki [2]: 18 to 507

Q: For `N#Cc1ccc(C[C@H](NC(=O)c2cnn(-c3ccc(F)cc3)n2)C(=O)NC2(C#N)CC2)cc1Cl`, which logD at 100 µM [7] is on record?
A: 3.63

Q: What about the solubility [8] of the same compound?
A: < 0.3 µg/mL

Q: And the Ki [1]?
A: 0.007 µM

Q: What about the Ki [3] of the same compound?
A: 0.253 µM

Q: And the Ratio Ki [2]?
A: 36

Q: What about the IC50 [4] of the same compound?
A: 0.006 µM

Q: And the IC50 [5]?
A: > 10 µM

Q: For `N#CC1(NC(=O)[C@H](Cc2ccc(Cl)cc2)NC(=O)c2cnn(-c3ccc(F)cc3)n2)CC1`, which logD at 100 µM [7] is on record?
A: 3.97

Q: What about the solubility [8] of the same compound?
A: < 0.3 µg/mL

Q: And the Ki [1]?
A: 0.003 µM

Q: What about the Ki [3] of the same compound?
A: 1.52 µM

Q: And the Ratio Ki [2]?
A: 507

Q: And the IC50 [4]?
A: 0.006 µM

Q: What about the IC50 [5] of the same compound?
A: > 10 µM

Q: With `N#CC1(NC(=O)[C@H](Cc2cccc(Cl)c2)NC(=O)c2cnn(-c3ccc(F)cc3)n2)CC1` as the compound, how does the Ki [1] read?
A: 0.0074 to 0.597 µM

Q: What about the Ratio Ki [2] of the same compound?
A: 18 to 507

Q: What does the source list for `N#CC1(NC(=O)[C@H](Cc2ccc(OCc3ccccc3)cc2)NC(=O)c2cnn(-c3ccc(F)cc3)n2)CC1`?
A: solubility [8]: < 0.3 µg/mL; Ki [1]: 0.017 µM; Ki [3]: 1.47 µM; Ratio Ki [2]: 87; IC50 [4]: 0.019 µM; IC50 [5]: > 10 µM

Q: For `N#CC1(NC(=O)[C@H](Cc2ccccc2)NC(=O)c2cnn(-c3ccc(F)cc3)n2)CC1`, which Ki [1] is on record?
A: 0.0074 to 0.597 µM

Q: What about the Ratio Ki [2] of the same compound?
A: 18 to 507

Q: With `N#CC1(NC(=O)[C@H](Cc2ccc(OC(F)(F)F)c(Cl)c2)NC(=O)c2cnn(-c3ccc(Cl)cc3)n2)CC1` as the compound, how does the solubility [8] read?
A: < 0.3 µg/mL

Q: And the Ki [1]?
A: 0.01 µM

Q: And the Ki [3]?
A: 0.467 µM

Q: And the Ratio Ki [2]?
A: 47

Q: What about the IC50 [4] of the same compound?
A: 0.022 µM

Q: And the IC50 [5]?
A: 8.3 µM

Q: What about the selectivity ratio [9] of the same compound?
A: 377

Q: What does the source list for `N#CC1(NC(=O)[C@H](Cc2ccc(OC(F)(F)F)c(Cl)c2)NC(=O)c2cnn(C3COC3)n2)CC1`?
A: logD at 100 µM [7]: 2.58; solubility [8]: 4 µg/mL (≈ 8.02 µM); Ki [1]: 0.031 µM; Ki [3]: 0.025 µM; Ratio Ki [2]: 0.8; IC50 [4]: 0.003 µM; IC50 [5]: 96 µM; Activity [6]: 43.1%; selectivity ratio [9]: 32000

Q: Which IC50 [4] does the source give for `N=C(N)c1ccc(OCCCCCOc2ccc(C(=N)N)cc2)cc1` [PENTAMIDINE] here?
A: 0.009 µM

Q: For `N#CC1(NC(=O)[C@H](Cc2ccc(OCC3CC3)c(Cl)c2)NC(=O)c2cnn(-c3ccc(F)cc3)n2)CC1`, which Ki [1] is on record?
A: 0.009 to 0.016 µM

Q: What about the Ki [3] of the same compound?
A: 0.181 to 0.314 µM

Q: What about the Ratio Ki [2] of the same compound?
A: 18 to 507

Q: And the IC50 [4]?
A: 0.027 to 0.19 µM

Q: For `N#CC1(NC(=O)[C@H](Cc2ccc(OC(F)(F)F)c(Cl)c2)NC(=O)c2cnn(C3CCNC3)n2)CC1` (stereo partly drawn), which logD at 100 µM [7] is on record?
A: 1.33

Q: And the solubility [8]?
A: 253 µg/mL (≈ 494 µM)

Q: And the Ki [1]?
A: 0.093 µM

Q: What about the Ki [3] of the same compound?
A: 0.014 µM

Q: What about the Ratio Ki [2] of the same compound?
A: 0.2

Q: What about the IC50 [4] of the same compound?
A: 0.0002 µM

Q: What about the IC50 [5] of the same compound?
A: 56 µM

Q: And the Activity [6]?
A: 0.4%

Q: And the selectivity ratio [9]?
A: 280000

Q: With `CSc1ccc(-n2ncc(C(=O)N[C@@H](Cc3ccc(OC(F)(F)F)c(Cl)c3)C(=O)NC3(C#N)CC3)n2)cc1` as the compound, how does the solubility [8] read?
A: < 0.3 µg/mL

Q: And the Ki [1]?
A: 0.019 µM

Q: What about the Ki [3] of the same compound?
A: 1.12 µM

Q: And the Ratio Ki [2]?
A: 59

Q: And the IC50 [4]?
A: 0.067 µM

Q: What about the IC50 [5] of the same compound?
A: > 10 µM

Q: For `N#CC1(NC(=O)[C@H](Cc2ccc(OC(F)(F)F)c(Cl)c2)NC(=O)c2cnn(C3CCOCC3)n2)CC1`, which logD at 100 µM [7] is on record?
A: 3.33

Q: And the solubility [8]?
A: 90 µg/mL (≈ 171 µM)

Q: What about the Ki [1] of the same compound?
A: 0.018 µM

Q: And the Ki [3]?
A: 0.112 µM

Q: What about the Ratio Ki [2] of the same compound?
A: 6.2

Q: What about the IC50 [4] of the same compound?
A: 0.013 µM

Q: And the IC50 [5]?
A: > 100 µM

Q: For `CC1CS(=O)(=O)CCN1/N=C/c1ccc([N+](=O)[O-])o1` (stereo not drawn) [NIFURTIMOX], which IC50 [4] is on record?
A: 1.44 µM

Source: ChEMBL document CHEMBL4043300, “2 H-1,2,3-Triazole-Based Dipeptidyl Nitriles: Potent, Selective, and Trypanocidal Rhodesain Inhibitors by Structure-Based Design” (J Med Chem, 2018)
